Results: ChEMBL document CHEMBL5674890, “Selective inhibition of CBP/p300 HAT by A-485 results in suppression of lipogenesis and hepatic gluconeogenesis” (Cell Death Dis, 2020)

How the values were obtained:
Type in all cases: organism-based
Settings in all cases: in vivo, 168 h, time 1 weeks
[1] = Toxicity in C57BL/6 mouse supplemented with normal chow diet assessed as effect on food intake at 20 mg/kg/day, ip administered for 1 week
Summary of the method: (§1)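 Male C57BL/6 mice, 8 weeks old, on normal chow, 12 h light/dark, barrier housing. Dosed intraperitoneally 20 mg·kg−1·day−1 for 7 days alongside vehicle-injected controls. Body weight followed over treatment; food intake, VO2, VCO2, respiratory exchange ratio, and plasma total cholesterol and triglyceride recorded. Mean ± SEM, n = 5–9; t test, P < 0.05.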

[2] = Toxicity in C57BL/6 mouse supplemented with normal chow diet assessed as effect on carbon dioxide production at 20 mg/kg/day, ip administered for 1 week; summary of the method: as §1
[3] = Toxicity in C57BL/6 mouse supplemented with normal chow diet assessed as effect on body weight at 20 mg/kg/day, ip administered for 1 week; summary of the method: as §1
[4] = Toxicity in C57BL/6 mouse supplemented with normal chow diet assessed as effect on plasma total cholesterol content at 20 mg/kg/day, ip administered for 1 week; summary of the method: as §1
[5] = Toxicity in C57BL/6 mouse supplemented with normal chow diet assessed as effect on respiratory exchange ratios at 20 mg/kg/day, ip administered for 1 week; summary of the method: as §1
[6] = Toxicity in C57BL/6 mouse supplemented with normal chow diet assessed as effect on oxygen consumption at 20 mg/kg/day, ip administered for 1 week; summary of the method: as §1
[7] = Toxicity in C57BL/6 mouse supplemented with normal chow diet assessed as effect on triglyceride levels at 20 mg/kg/day, ip administered for 1 week; summary of the method: as §1

Measured: Activity

CNC(=O)Nc1ccc2c(c1)CC[C@@]21OC(=O)N(CC(=O)N(Cc2ccc(F)cc2)[C@@H](C)C(F)(F)F)C1=O
Non-Toxic: all assays above
